Test results published in ChEMBL document CHEMBL4219175, “Synthesis and biological evaluation of aminothiazoles against Histoplasma capsulatum and Cryptococcus neoformans” (Bioorg Med Chem, 2018).
Values after ≈ are worked out from the molar mass of the structure shown.

Legend:
Cryptococcus neoformans [1] = assay: Antifungal activity against wild type fluconazole-sensitive Cryptococcus neoformans serotype A H99 at pH 5 measured over 4 days; assay type: functional, organism-based; conditions: var grubii H99 , 96 h
Summary of the method: (§1)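 YPD-grown exponential-phase yeasts, hemacytometer-counted, diluted into RPMI buffered to pH 7.0 with 25 mM HEPES (or pH 5.0 with […] for pH comparison) at 2 x 10^3 per well; two-fold series 40 to 0.078 µM, 37 °C, agitated twice daily. A595 followed over 4 days versus DMSO controls; day-3 turbidity fitted by 4-parameter regression for IC50; MIC = growth ≤10% of untreated.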

Cryptococcus neoformans [2] = assay: Antifungal activity against wild type fluconazole-sensitive Cryptococcus neoformans serotype A H99 at pH 7 measured over 4 days; assay type: functional, organism-based; conditions: var grubii H99 , 96 h; summary of the method: as §1
[3] = Aqueous solubility of the compound at pH 5; assay type: physicochemical; conditions: aqueous medium
[4] = Ratio of aqueous solubility at pH 5 to aqueous solubility at pH 7; assay type: physicochemical; conditions: buffer
Histoplasma capsulatum [5] = assay: Antifungal activity against Histoplasma capsulatum G217B ATCC 26032 at pH 7 measured over 5 days; assay type: functional, organism-based; conditions: G217B ATCC 26032, 120 h
Summary of the method: (§2)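 Yeasts pre-grown in HMM (37 °C, 5% CO2) to exponential phase, counted by hemacytometer, diluted into RPMI buffered with 25 mM HEPES (pH 7.0) or 25 mM MOPS (pH 5.0) at 5 x 10^5 per well; two-fold dilutions 40 to 0.078 µM, 37 °C, agitated twice daily. A595 read over 5 days, normalized to DMSO controls; 4-day data fitted by 4-parameter regression for IC50; MIC = ≤10% growth.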

P388D1 = assay: Cytotoxicity against mouse P388D1 cells assessed as reduction in cell viability after 72 hrs by resazurin-based fluorescence assay; conditions: P388D1, 72 h
Summary of the method: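 P388D1 cells in Ham's F-12 + 10% FBS + 2 mM L-glutamine seeded at 5 x 10^3 per well, adhered overnight, exposed to compounds 80 to 0.3 µM for 72 h. Viability read as resorufin fluorescence (530/590 nm) after 0.1 mM resazurin, pre-saturation time points, versus untreated cells; three biological replicates; IC50 by non-linear regression.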

[6] = Aqueous solubility of the compound at pH 7; assay type: physicochemical; conditions: aqueous medium
Histoplasma capsulatum [7] = assay: Antifungal activity against Histoplasma capsulatum G217B ATCC 26032 at pH 5 measured over 5 days; assay type: functional, organism-based; conditions: G217B ATCC 26032, 120 h; summary of the method: as §2
[8] = Therapeutic index, ratio of IC50 for mouse P388D1 cells to IC50 for Histoplasma capsulatum G217B ATCC 26032; assay type: toxicity; conditions: read-out: Ratio IC50
Summary of the method: (§3)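 Ratio of P388D1 IC50 (72 h resazurin viability, 80 to 0.3 µM) to yeast IC50 from RPMI/HEPES pH 7.0 broth dilution with A595 turbidity and 4-parameter regression.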

Cryptococcus neoformans [9] = assay: Antifungal activity against wild-type fluconazole-sensitive Cryptococcus neoformans serotype D B3501 measured over 4 days; assay type: functional, organism-based; conditions: B3501, 96 h; summary of the method: as §1
[10] = Therapeutic index, ratio of IC50 for mouse P388D1 cells to IC50 for wild type Cryptococcus neoformans serotype A H99; assay type: toxicity; conditions: read-out: Ratio IC50; summary of the method: as §3
Cryptococcus neoformans [11] = assay: Antifungal activity against fluconazole-resistant Cryptococcus neoformans serotype A TES9 harboring erg11 mutant measured over 4 days; assay type: functional, organism-based; conditions: TES9, 96 h; summary of the method: as §1
Histoplasma capsulatum [12] = assay: Antifungal activity against RFP expressing Histoplasma capsulatum infected in LacZ-expressing mouse P388D1 cells incubated for 6 days measured daily by fluorescence assay; assay type: functional, organism-based; conditions: for MIC: 144 h; for IC50: P388D1, 144 h
Summary of the method: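 LacZ-expressing P388D1 macrophages (3x10^4 per well, adhered 3 h) infected with RFP Histoplasma yeasts at MOI 1:2 for 3 h, medium replaced with F-12 + 10% serum, overnight at 37 °C, then compound gradient added for 6 days. RFP fluorescence (530/590 nm) read daily; day-4 values relative to untreated infected cells fitted by non-linear regression; triplicate.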

Cryptococcus neoformans [13] = assay: Antifungal activity against fluconazole-resistant Cryptococcus neoformans serotype A MRL862 harboring erg11 mutant measured over 4 days; assay type: functional, organism-based; conditions: MRL862, 96 h; summary of the method: as §1
[14] = Therapeutic index, ratio of IC50 for mouse P388D1 cells to IC50 for Histoplasma capsulatum OSU76; assay type: toxicity; conditions: read-out: Ratio IC50
Cryptococcus neoformans [15] = assay: Antifungal activity against Cryptococcus neoformans TDY271 after 72 hrs by microdilution assay; assay type: functional, organism-based; conditions: TDY271, 72 h
Histoplasma capsulatum [16] = assay: Fungistatic activity against Histoplasma capsulatum OSU76 after 2 to 24 hrs by colony forming assay; assay type: functional, organism-based

Row | SMILES | IC50 (Cryptococcus neoformans [1]) [nM] | MIC90 (Cryptococcus neoformans [1]) [µM] | IC50 (Cryptococcus neoformans [2]) [nM] | solubility [3] [µg/mL] | Ratio [4] | IC50 (Histoplasma capsulatum [5]) [nM] | MIC90 (Histoplasma capsulatum [5]) [µM] | IC50 (P388D1) [nM] | solubility [6] [µg/mL] | IC50 (Histoplasma capsulatum [7]) [nM] | MIC90 (Histoplasma capsulatum [7]) [µM] | selectivity ratio [8] | MIC90 (Cryptococcus neoformans [2]) [µM] | IC50 (Cryptococcus neoformans [9]) [nM] | MIC90 (Cryptococcus neoformans [9]) [µM] | selectivity ratio [10] | IC50 (Cryptococcus neoformans [11]) [nM] | MIC90 (Cryptococcus neoformans [11]) [µM] | MIC (Histoplasma capsulatum [12]) [µM] | IC50 (Histoplasma capsulatum [12]) [nM] | also measured
1 | O=C(CCC1CCCCC1)Nc1ncc(Cc2ccccn2)s1 | > 20000 | > 40 | > 20000 | 60 (≈ 182 µM) | 1.5 | 8090 | 20 (≈ 6.59 µg/mL) | > 40000 | 40 (≈ 121 µM) | > 20000 | > 40 | > 5 |  |  |  |  |  |  |  |  | 
2 | O=C(Nc1ncc(Cc2cccc3sccc23)s1)C1CCCCC1 |  |  | 210 to 370 |  |  | 200 | 0.31 (≈ 0.111 µg/mL) | > 40000 |  |  |  | > 200 | 0.63 to 1.25 (≈ 0.225 to 0.446 µg/mL) | 160 | 0.63 (≈ 0.225 µg/mL) | > 108 | 190 | 0.31 (≈ 0.111 µg/mL) | 2.5 (≈ 0.891 µg/mL) | 1210 | IC50 (Cryptococcus neoformans [13]): 130 nM; MIC90 (Cryptococcus neoformans [13]): 0.31 µM (≈ 0.111 µg/mL)
3 | O=C(Nc1ncc(Cc2ccncc2)s1)C1CCCCC1 | > 20000 | > 40 | > 20000 | 1190 (≈ 3950 µM) | 3.4 | > 20000 |  |  | 350 (≈ 1160 µM) | > 20000 | > 40 |  |  |  |  |  |  |  |  |  | 
4 | O=C(CCC1CCCCC1)Nc1ncc(Cc2ccnc3ccccc23)s1 | > 20000 | > 40 | > 20000 | 5 (≈ 13.2 µM) | 1.7 | > 20000 | > 40 |  | 3 (≈ 7.9 µM) | 15700 | 40 (≈ 15.2 µg/mL) |  |  |  |  |  |  |  |  |  | 
5 | O=C(Nc1ncc(Cc2ccnc3ccccc23)s1)C1CCCCC1 | 4290 | 10 (≈ 3.51 µg/mL) | 3240 | 130 (≈ 370 µM) | 1.9 | 3050 |  | 13900 | 70 (≈ 199 µM) | 16800 | 40 (≈ 14.1 µg/mL) | 5 |  |  |  | 5 |  |  |  |  | 
6 | O=C(Nc1ncc(Cc2cccc3ccsc23)s1)C1CCCCC1 |  |  | 340 |  |  | 200 | 0.31 (≈ 0.111 µg/mL) | > 40000 |  |  |  | > 200 | 0.63 (≈ 0.225 µg/mL) | 270 | 0.63 (≈ 0.225 µg/mL) | > 118 | 230 | 0.63 (≈ 0.225 µg/mL) | 2.5 (≈ 0.891 µg/mL) | 1380 | IC50 (Cryptococcus neoformans [13]): 200 nM; MIC90 (Cryptococcus neoformans [13]): 0.63 µM (≈ 0.225 µg/mL)
7 | O=C(Nc1ncc(Cc2cccnc2)s1)C1CCCCC1 | > 20000 | > 40 | > 20000 | 590 (≈ 1960 µM) | 1.7 | > 20000 |  |  | 340 (≈ 1130 µM) | > 20000 | > 40 |  |  |  |  |  |  |  |  |  | 
8 | O=C(c1cnc(NC(=O)C2CCCCC2)s1)c1cccc2ccccc12 |  |  | 890 |  |  | 190 | 0.31 (≈ 0.113 µg/mL) | > 40000 |  |  |  | > 211 | 2.5 (≈ 0.911 µg/mL) | 380 | 1.25 (≈ 0.456 µg/mL) | > 45 | 470 | 1.25 (≈ 0.456 µg/mL) | 1.25 (≈ 0.456 µg/mL) | 710 | IC50 (Cryptococcus neoformans [13]): 410 nM; MIC90 (Cryptococcus neoformans [13]): 1.25 µM (≈ 0.456 µg/mL)
9 | O=C(Nc1ncc(Cc2cccc3ccccc23)s1)C1CCCCC1 | 3040 | 5 (≈ 1.75 µg/mL) | 670 | 4 (≈ 11.4 µM) | 1 | 480 | 1.25 (≈ 0.438 µg/mL) | > 40000 | 4 (≈ 11.4 µM) | 6750 | 10 (≈ 3.5 µg/mL) | > 83 | 1.25 (≈ 0.438 µg/mL) | 180 | 0.63 (≈ 0.221 µg/mL) | > 60 | 200 | 0.63 (≈ 0.221 µg/mL) | 2.5 (≈ 0.876 µg/mL) | 1260 | selectivity ratio [14]: 63; IC50 (Cryptococcus neoformans [15]): 1250 nM; IC50 (Histoplasma capsulatum [16]): 870 nM; IC50 (Cryptococcus neoformans [13]): 230 nM; MIC90 (Cryptococcus neoformans [13]): 0.63 µM (≈ 0.221 µg/mL)
10 | O=C(Nc1ncc(Cc2ccccn2)s1)C1CCCCC1 | 15600 | > 40 | 7170 | 480 (≈ 1590 µM) | 1.4 | 18300 | 40 (≈ 12.1 µg/mL) | > 40000 | 340 (≈ 1130 µM) | > 20000 | > 40 | > 2 | 20 (≈ 6.03 µg/mL) |  |  | > 6 |  |  |  |  | 
11 | O=C(CCC1CCCCC1)Nc1ncc(Cc2ccncc2)s1 | > 20000 | > 40 | > 20000 | 140 (≈ 425 µM) | 3.5 | 7670 | 20 (≈ 6.59 µg/mL) | > 40000 | 40 (≈ 121 µM) | 11100 | 40 (≈ 13.2 µg/mL) | > 5 |  |  |  |  |  |  |  |  | 
